Reference: ChEMBL document CHEMBL1177847, “Combating oxidative stress in epilepsy: design, synthesis, quantum chemical studies and anticonvulsant evaluation of 1-(substituted benzylidene/ethylidene)-4-(naphthalen-1-yl)semicarbazides” (Eur J Med Chem, 2010)
The source made the active and inactive calls. No cut-off for these calls is given here.

Key:
[1] = system: Mus musculus; test: Anticonvulsant activity against subcutaneous pentylenetetrazole-induced seizures in Swiss albino mouse at 300 mg/kg, ip after 4 hrs; format: functional, organism-based; parameters: dose 300 mg/kg
In short: (§1)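 Male Swiss albino mice (18–25 g) were dosed i.p. with the compound in 5% gum acacia/water at 30, 100 or 300 mg/kg. Thirty minutes later they received PTZ 85 mg/kg (CD97) and were watched for seizures over 4 h. Readings at 0.5 and 4 h gave the lowest dose active in half or more of the animals. Myoclonic jerks were noted separately.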

[2] = system: Mus musculus; test: Neurotoxicity in ip dosed Swiss albino mouse assessed as minimum dose required to cause impair in motor coordination after 0.5 hrs by rotarod test; format: toxicity, organism-based; details: in vivo
In short: (§2)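 Rotarod motor-impairment test in male Swiss albino mice dosed i.p. at 30, 100 or 300 mg/kg in 5% gum acacia/water. Mice that fell off the rotating rod within 30 s during pretraining were excluded. The dose at which animals fell off was recorded at 0.5 and 4 h.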

[3] = system: Mus musculus; test: Anticonvulsant activity against maximal electroshock-induced seizures in ip dosed Swiss albino mouse assessed as minimum effective dose after 4 hrs; format: functional; details: read-out: MED
In short: (§3)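 Male Swiss albino mice (18–25 g) received the compound suspended in 5% gum acacia/water, i.p. at 30, 100 and 300 mg/kg (one to four animals per dose). Maximal electroshock was applied at 0.5 and 4 h. Protection meant abolition of the hind limb tonic extensor component. The lowest dose protecting half or more of the mice was recorded.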

[4] = system: Mus musculus; test: Neurotoxicity in ip dosed Swiss albino mouse assessed as impair in motor coordination at 300 mg/kg, ip after 4 hrs by rotarod test; format: toxicity, organism-based; parameters: dose 300 mg/kg, route intraperitoneal; details: in vivo; in short: as §2
[5] = system: Mus musculus; test: Anticonvulsant activity against subcutaneous pentylenetetrazole-induced seizures in ip dosed Swiss albino mouse assessed as minimum effective dose after 0.5 hrs; format: functional; details: read-out: MED; in short: as §1
[6] = system: Mus musculus; test: Anticonvulsant activity against maximal electroshock-induced seizures in Swiss albino mouse at 300 mg/kg, ip after 0.5 hrs; format: functional, organism-based; parameters: dose 300 mg/kg; in short: as §3
[7] = system: Mus musculus; test: Anticonvulsant activity against subcutaneous pentylenetetrazole-induced seizures in Swiss albino mouse at 300 mg/kg, ip after 0.5 hrs; format: functional, organism-based; parameters: dose 300 mg/kg; in short: as §1
[8] = system: Mus musculus; test: Anticonvulsant activity against maximal electroshock-induced seizures in ip dosed Swiss albino mouse assessed as minimum effective dose after 0.5 hrs; format: functional; details: read-out: MED; in short: as §3
[9] = system: Mus musculus; test: Neurotoxicity in ip dosed Swiss albino mouse assessed as minimum dose required to cause impair in motor coordination after 4 hrs by rotarod test; format: toxicity, organism-based; details: in vivo; in short: as §2
[10] = system: Mus musculus; test: Reduction of lipid peroxidation in subcutaneous pentylenetetrazole treated Swiss albino mouse brain assessed reduction of malondialdehyde level per mg of protein at 100 mg/kg, ip after 4 hrs by TBARS assay; format: functional; details: route intraperitoneal
In short: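 PTZ-treated mice were dosed at 100 mg/kg i.p. and decapitated 4 h after the last injection. Brains were homogenized in four volumes of ice-cold 50 mM Tris-HCl, pH 7.4, and spun at 3000 × g for 15 min. TBARS in the supernatant was read at 532 nm in the upper organic layer and expressed as nmol MDA/mg protein. n = 6, mean ± S.E.M.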

[11] = system: Mus musculus; test: Anticonvulsant activity against subcutaneous pentylenetetrazole-induced seizures in ip dosed Swiss albino mouse assessed as minimum effective dose after 4 hrs; format: functional; details: read-out: MED; in short: as §1
[12] = system: Mus musculus; test: Restoration of GSH peroxidase activity in subcutaneous pentylenetetrazole treated Swiss albino mouse brain assessed per mg of protein at 100 mg/kg, ip after 4 hrs; format: functional; details: route intraperitoneal
In short: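 Brain homogenate came from PTZ-treated mice 4 h after 100 mg/kg i.p. dosing, using the 10500 × g supernatant. Samples were equilibrated 5 min at 25 °C, started with H2O2, and A340 was followed for 5 min. n = 6.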

[13] = system: Mus musculus; test: Restoration of GSH level in subcutaneous pentylenetetrazole treated Swiss albino mouse brain assessed per gram of tissue at 100 mg/kg, ip after 4 hrs; format: functional; details: route intraperitoneal
In short: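 Brains were taken from PTZ-treated mice 4 h after 100 mg/kg i.p. dosing. Tissue was deproteinized with an equal volume of 10% TCA for 2 h at 4 °C and centrifuged at 2000 g for 15 min. The supernatant was mixed with 0.4 M Tris (pH 8.9) containing 0.02 M EDTA, and 0.01 M DTNB was added before spectrophotometric reading. n = 6.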

[14] = system: Mus musculus; test: Neurotoxicity in ip dosed Swiss albino mouse assessed as impair in motor coordination at 300 mg/kg, ip after 0.5 hrs by rotarod test; format: toxicity, organism-based; parameters: dose 300 mg/kg, route intraperitoneal; details: in vivo; in short: as §2
[15] = system: Mus musculus; test: Toxicity in subcutaneous pentylenetetrazole-induced Swiss albino mouse assessed as myoclonic jerks at 100 mg/kg, ip after 0.5 hrs; format: organism-based; parameters: dose 100 mg/kg; in short: as §1
[16] = system: Mus musculus; test: Restoration of SOD activity in subcutaneous pentylenetetrazole treated Swiss albino mouse brain assessed per mg of protein at 100 mg/kg, ip after 4 hrs; format: functional; details: route intraperitoneal
In short: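 The ethanol phase of an ethanol/chloroform (5:3) extract of brain supernatant was used, from PTZ-treated mice 4 h after 100 mg/kg i.p. Superoxide was generated by xanthine–xanthine oxidase at pH 10.2 with NBT, 20 min at 25 °C. The reaction was stopped with CuCl2 and read at 560 nm. One unit gives 50% inhibition of NBT reduction; results are expressed as U/mg protein. n = 6.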

[17] = system: Mus musculus; test: Toxicity in subcutaneous pentylenetetrazole-induced Swiss albino mouse assessed as myoclonic jerks at 300 mg/kg, ip after 0.5 hrs; format: organism-based; parameters: dose 300 mg/kg; in short: as §1
[18] = system: Mus musculus; test: Anticonvulsant activity against maximal electroshock-induced seizures in Swiss albino mouse at 300 mg/kg, ip after 4 hrs; format: functional, organism-based; parameters: dose 300 mg/kg; in short: as §3
[19] = system: Mus musculus; test: Toxicity in subcutaneous pentylenetetrazole-induced Swiss albino mouse assessed as death at 30 to 300 mg/kg, ip after 0.5 hrs; format: organism-based; parameters: dose 30-300 mg/kg
In short: (§4)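 Male Swiss albino mice (18–25 g) given compound suspended in 5% gum acacia/water, i.p. at 30, 100 or 300 mg/kg, one to four animals per dose. PTZ at 85 mg/kg was injected 30 min after compound. Animals were examined 0.5 and 4 h after administration, and death following tonic extension was noted. The maximum dose was 300 mg/kg.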

[20] = system: Mus musculus; test: Toxicity in subcutaneous pentylenetetrazole-induced Swiss albino mouse assessed as death at 30 to 300 mg/kg, ip after 4 hrs; format: organism-based; parameters: dose 30-300 mg/kg; in short: as §4
[21] = system: Rattus norvegicus; test: Anticonvulsant activity against subcutaneous pentylenetetrazole-induced seizures in Wistar albino rat at 50 mg/kg, ip after 2 hrs; format: functional

SMILES	Activity [1]	Activity [2] [mg/kg]	minimal effective dose [3] [mg/kg]	Activity [4]	minimal effective dose [5] [mg/kg]	Activity [6]	minimal effective dose [8] [mg/kg]	Activity [9] [mg/kg]	Activity [14]	Activity [18]	further results
O=C(N/N=C/c1ccc(Cl)cc1)Nc1cccc2ccccc12	inactive	300	300	Non-toxic	300	inactive	–	–	–	–	–
O=C1NC(=O)C(c2ccccc2)(c2ccccc2)N1 [PHENYTOIN]	inactive	100	30	–	–	–	30	100	–	–	Activity [7]: inactive
O=C(N/N=C/c1ccc([N+](=O)[O-])cc1)Nc1cccc2ccccc12	–	–	300	–	–	–	300	300	Non-toxic	–	Activity [10]: 3.39 nmol; minimal effective dose [11]: 300 mg/kg; Activity [12]: 1.47 U; Activity [13]: 16.76 µg; Activity [15]: Toxic; Activity [16]: 1.73 U
C/C(=N\NC(=O)Nc1cccc2ccccc12)c1ccc(Cl)cc1Cl	–	–	300	–	–	inactive	–	300	Non-toxic	–	minimal effective dose [11]: 300 mg/kg; Activity [17]: Toxic
O=C(N/N=C/c1ccccc1)Nc1cccc2ccccc12	inactive	100	–	–	–	–	300	100	–	inactive	Activity [19]: Toxic
O=C(N/N=C/c1ccc(Cl)cc1Cl)Nc1cccc2ccccc12	–	–	100	–	300	–	100	300	Non-toxic	–	Activity [10]: 2.78 nmol; minimal effective dose [11]: 300 mg/kg; Activity [12]: 1.65 U; Activity [13]: 21.35 µg; Activity [16]: 1.69 U
O=C(N/N=C/c1ccccc1O)Nc1cccc2ccccc12	–	300	–	–	300	inactive	–	300	–	inactive	Activity [20]: Toxic
COc1cccc(/C=N/NC(=O)Nc2cccc3ccccc23)c1	inactive	100	300	Non-toxic	100	inactive	–	–	–	–	–
C/C(=N\NC(=O)Nc1cccc2ccccc12)c1ccc(Cl)cc1	inactive	300	300	Non-toxic	300	inactive	–	–	–	–	–
COc1ccc(OC)c(/C=N/NC(=O)Nc2cccc3ccccc23)c1	inactive	300	300	Non-toxic	300	inactive	–	–	–	–	–
COc1cc(/C=N/NC(=O)Nc2cccc3ccccc23)ccc1O	inactive	100	–	–	300	–	300	100	–	inactive	–
O=C(N/N=C/c1ccc(Br)cc1)Nc1cccc2ccccc12	inactive	300	300	–	300	–	300	300	–	–	–
COc1ccc(/C=N/NC(=O)Nc2cccc3ccccc23)cc1OC	–	–	100	Non-toxic	100	–	100	–	Non-toxic	–	Activity [10]: 2.53 nmol; minimal effective dose [11]: 300 mg/kg; Activity [12]: 1.62 U; Activity [13]: 18.51 µg; Activity [21]: inactive; Activity [16]: 1.45 U
CN(C)c1ccc(/C=N/NC(=O)Nc2cccc3ccccc23)cc1	–	100	100	–	–	–	100	100	–	–	minimal effective dose [11]: 300 mg/kg; Activity [15]: Toxic
O=C(N/N=C/c1ccc(O)cc1)Nc1cccc2ccccc12	inactive	100	–	–	–	–	100	300	–	inactive	Activity [7]: inactive
O=C(N/N=C/c1ccccc1[N+](=O)[O-])Nc1cccc2ccccc12	inactive	300	300	Non-toxic	300	inactive	–	–	–	–	–
O=C(N/N=C/c1ccccc1Cl)Nc1cccc2ccccc12	inactive	–	–	–	300	inactive	–	300	Non-toxic	inactive	–
CCC1(C)CC(=O)NC1=O (stereo unspecified) [ETHOSUXIMIDE]	inactive	–	–	Non-toxic	300	inactive	–	–	Non-toxic	inactive	–
O=C(N/N=C/c1ccc(F)cc1)Nc1cccc2ccccc12	–	–	300	–	300	inactive	–	100	Non-toxic	–	Activity [20]: Toxic
NC(=O)N1c2ccccc2C=Cc2ccccc21 [CARBAMAZEPINE]	–	100	100	–	100	–	30	300	–	–	minimal effective dose [11]: 300 mg/kg
COc1ccc(/C=N/NC(=O)Nc2cccc3ccccc23)cc1	inactive	300	–	Non-toxic	–	–	300	–	–	inactive	Activity [19]: Toxic
CCCC(CCC)C(=O)O [VALPROIC ACID]	inactive	–	–	Non-toxic	300	inactive	–	–	Non-toxic	inactive	Activity [10]: 1.96 nmol; Activity [12]: 2.19 U; Activity [13]: 22.14 µg; Activity [16]: 1.82 U
C/C(=N\NC(=O)Nc1cccc2ccccc12)c1ccccc1	inactive	100	–	Non-toxic	–	–	300	–	–	inactive	Activity [7]: inactive
C/C(=N\NC(=O)Nc1cccc2ccccc12)c1ccc(C)cc1	inactive	300	–	–	300	inactive	–	300	–	inactive	–
